Active and inactive are the calls of the source. The rule behind the calls is not given here.
Experiments:
Mus musculus [1] = test: Reduction in lymphocyte level in BALB/c mouse assessed as blood lymphocyte level at 0.5 mg/kg, po after 24 hrs by hematology analysis (reference value: 5.13 to 8.02 10^3/mm3); format: functional
Mus musculus [2] = test: Reduction in lymphocyte level in BALB/c mouse assessed as blood lymphocyte level at 10 mg/kg, po after 24 hrs by hematology analysis (reference value: 5.13 to 8.02 10^3/mm3); format: functional
Mus musculus [3] = test: Reduction in lymphocyte level in BALB/c mouse assessed as blood lymphocyte level at 30 mg/kg, po after 24 hrs by hematology analysis (reference value: 5.13 to 8.02 10^3/mm3); format: functional
Mus musculus [4] = test: Pulmonary toxicity in BALB/c mouse assessed as BAL protein levels at 0.5 mg/kg, po after 24 by hematology analysis (reference value: 8.2 to 8.3 mg/dL); format: organism-based; conditions: in vivo
Mus musculus [5] = test: Pulmonary toxicity in BALB/c mouse assessed as BAL protein levels at 10 mg/kg, po after 24 by hematology analysis (reference value: 8.2 to 8.3 mg/dL); format: organism-based; conditions: in vivo
Mus musculus [6] = test: Pulmonary toxicity in BALB/c mouse assessed as BAL protein levels at 30 mg/kg, po after 24 by hematology analysis (reference value: 8.2 to 8.3 mg/dL); format: organism-based; conditions: in vivo
Mus musculus [7] = test: Induction of colon length shortening in SCID mouse with CD45RBhiCD4+ T-cell transfer-induced colitis model of inflammatory bowel disease at 1 mg/kg, po dosed daily for 5 weeeks; format: functional, organism-based
How it was run: (§1)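 CD45RBhiCD4+ T-cell transfer colitis in mice; oral dosing at 1 mg/kg/day for 5 weeks, compared with vehicle. Read-outs: body weight, colon length, and colon gene expression by RT-PCR (IFN-γ, IL-2, CD4, B220, CD11b, Fcgr4, Ifit1, OASL2).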

Mus musculus [8] = test: Reduction in body weight loss in SCID mouse with CD45RBhiCD4+ T-cell transfer-induced colitis model of inflammatory bowel disease at 1 mg/kg, po dosed daily for 5 weeks; format: functional, organism-based; how it was run: as §1
Mus musculus [9] = test: Reduction in IL2 gene expression in SCID mouse with CD45RBhiCD4+ T-cell transfer-induced colitis model of inflammatory bowel disease at 5 mg/kg, po dosed every other day for 5 weeks by RT-PCR method; format: functional; conditions: 840 h
How it was run: (§2)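 CD45RBhiCD4+ T-cell transfer colitis in mice; oral alternate-day dosing for 5 weeks, compared with vehicle. Read-outs: body weight, colon length, histological colon inflammation and tissue damage, and colon gene expression by RT-PCR (IFN-γ, IL-2, CD4, B220, CD11b, Fcgr4, Ifit1, OASL2).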

Mus musculus [10] = test: Reduction in IFNgamma gene expression in SCID mouse with CD45RBhiCD4+ T-cell transfer-induced colitis model of inflammatory bowel disease at 5 mg/kg, po dosed every other day for 5 weeks by RT-PCR method; format: functional; conditions: 840 h; how it was run: as §2
Mus musculus [11] = test: Reduction in CD11b gene expression in SCID mouse with CD45RBhiCD4+ T-cell transfer-induced colitis model of inflammatory bowel disease at 5 mg/kg, po dosed every other day for 5 weeks by RT-PCR method; format: functional; conditions: 840 h; how it was run: as §2
Mus musculus [12] = test: Reduction in CD4 gene expression in SCID mouse with CD45RBhiCD4+ T-cell transfer-induced colitis model of inflammatory bowel disease at 5 mg/kg, po dosed every other day for 5 weeks by RT-PCR method; format: functional; conditions: 840 h; how it was run: as §2
Mus musculus [13] = test: Reduction in B220 gene expression in SCID mouse with CD45RBhiCD4+ T-cell transfer-induced colitis model of inflammatory bowel disease at 5 mg/kg, po dosed every other day for 5 weeks by RT-PCR method; format: functional; conditions: 840 h; how it was run: as §2
Mus musculus [14] = test: Reduction in Fcgr4 gene expression in SCID mouse with CD45RBhiCD4+ T-cell transfer-induced colitis model of inflammatory bowel disease at 5 mg/kg, po dosed every other day for 5 weeks by RT-PCR method; format: functional; conditions: 840 h; how it was run: as §2
Mus musculus [15] = test: Reduction in Ifit1 gene expression in SCID mouse with CD45RBhiCD4+ T-cell transfer-induced colitis model of inflammatory bowel disease at 5 mg/kg, po dosed every other day for 5 weeks by RT-PCR method; format: functional; conditions: 840 h; how it was run: as §2
Mus musculus [16] = test: Reduction in OASL2 gene expression in SCID mouse with CD45RBhiCD4+ T-cell transfer-induced colitis model of inflammatory bowel disease at 5 mg/kg, po dosed every other day for 5 weeks by RT-PCR method; format: functional; conditions: 840 h; how it was run: as §2
[17] = Drug metabolism in BALB/c mouse whole blood assessed as whole blood phosphate area ratio at 10 uM after 4 hrs by LC/MS/MS analysis; format: ADME, tissue-based
How it was run: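 Mouse whole blood incubated with the amino-alcohol prodrug; phosphorylated product measured by LC/MS/MS after 4 h to give the relative extent of phosphate ester formation.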

Mus musculus [18] = test: Reduction of blood lymphocyte level in BALB/c mouse at 1 mg/kg administered through oral gavage after 24 hrs by hematology analysis; format: functional; design: scale not given: the % may be the effect or the level left
How it was run: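 Mice given a single oral 1 mg/kg dose; circulating lymphocytes counted 24 h later as the pharmacodynamic marker.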

Heart [19] = test: Toxicity in guinea pig heart assessed as reduction in ventricular rate at 100 nM after 10 mins by ECG analysis; format: tissue-based, Cavia porcellus, Cardiac ventricle; conditions: 0.1 µM
How it was run: (§3)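 Isolated guinea pig hearts perfused with the phosphate at the stated concentrations; ventricular rate and atrioventricular conduction (third-degree AV block) monitored.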

Heart [20] = test: Toxicity in guinea pig heart assessed as third degree AV block at 300 nM after 10 mins by ECG analysis; format: tissue-based, Cavia porcellus; conditions: 0.3 µM; how it was run: as §3
Blood [21] = test: Drug metabolism in BALB/c mouse blood assessed as formation of phosphate ester metabolite at 10 mg/kg administered through oral gavage after 24 hrs by LC/MS/MS analysis; format: ADME, organism-based; conditions: in vivo
How it was run: (§4)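 Mouse PK study: alcohol prodrug given orally at 10 mg/kg, and formation of the phosphate metabolite in blood measured.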

Blood [22] = test: Drug metabolism in BALB/c mouse blood assessed as formation of phosphate ester metabolite at 10 mg/kg administered through oral gavage after 4 hrs by LC/MS/MS analysis; format: ADME, organism-based; conditions: in vivo; how it was run: as §4
Blood [23] = test: Drug metabolism in BALB/c mouse blood assessed as formation of phosphate metabolite at 1 mg/kg administered through oral gavage after 24 hrs by LC/MS/MS analysis; format: ADME, organism-based; conditions: in vivo
How it was run: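 Single oral 1 mg/kg dose in mice; phosphate level in blood determined at 24 h postdose.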

CCCCCCCCc1ccc(CCC(N)(CO)CO)cc1 [FINGOLIMOD]
Activity (Mus musculus [1]): 1.28 ×10³ /mm3 | Activity (Mus musculus [2]): 0.92 ×10³ /mm3 | Activity (Mus musculus [3]): 0.29 ×10³ /mm3 | Activity (Mus musculus [4]): 7.5 mg/dL | Activity (Mus musculus [5]): 34.2 mg/dL | Activity (Mus musculus [6]): 71 mg/dL | Activity (Mus musculus [7]): Active | inhibition (Mus musculus [8]): Active | inhibition in vivo at 5 mg/kg (Mus musculus [9]): 68% | inhibition in vivo at 5 mg/kg (Mus musculus [10]): 30% | inhibition in vivo at 5 mg/kg (Mus musculus [11]): 45% | inhibition in vivo at 5 mg/kg (Mus musculus [12]): 60% | inhibition in vivo at 5 mg/kg (Mus musculus [13]): 55% | inhibition in vivo at 5 mg/kg (Mus musculus [14]): 25% | inhibition in vivo at 5 mg/kg (Mus musculus [15]): 16% | inhibition in vivo at 5 mg/kg (Mus musculus [16]): 7%

CCCCCCC1CCc2cc(C3CCC(N)(CO)C3)ccc2C1 (stereo in doubt; 3h)
Ratio [17]: 0.17 | Activity (Mus musculus [18]): 60%

CCc1cc(/C(C)=N/OCc2ccc(C3CCCCC3)c(C(F)(F)F)c2)ccc1CN1CC(C(=O)O)C1 [SIPONIMOD]
Activity (Heart [19]): Toxic | Activity (Heart [20]): Toxic

CCCCCCC1CCc2cc(C3CCC(N)(CO)C3)ccc2C1 (stereo in doubt; 3b)
Drug metabolism (Blood [21]): 475 nM | Ratio [17]: 1.6 | Drug metabolism (Blood [22]): 67 nM | Activity (Mus musculus [18]): 90% | Drug metabolism (Blood [23]): 47 nM

CCCCCCC1CCc2cc(C3CCC(N)(CO)C3)ccc2C1 (stereo in doubt; 3f)
Ratio [17]: 0.6 | Activity (Mus musculus [18]): 80%

CCCCCCC1CCc2cc(C3CCC(N)(CO)C3)ccc2C1 (stereo in doubt; 3c)
Drug metabolism (Blood [21]): 46 nM | Ratio [17]: 0.14 | Drug metabolism (Blood [22]): 12 nM | Activity (Mus musculus [18]): 18%
